Results reported in ChEMBL document CHEMBL1255404, “Spread of OXA-48-encoding plasmid in Turkey and beyond” (2010).
In brackets after ≈: the same amount, converted by molar mass.

Legend:
Format in all cases: functional
[1] = tested on: Klebsiella pneumoniae; experiment: Antimicrobial activity against Klebsiella pneumoniae isolate KpL expressing beta-lactamase OXA-48 by Etest method
[2] = tested on: Klebsiella pneumoniae; experiment: Antimicrobial activity against Klebsiella pneumoniae isolate Kp11978 expressing beta-lactamase OXA-48, SHV-2a and TEM-1 by Etest method
[3] = tested on: Escherichia coli; experiment: Antimicrobial activity against Escherichia coli isolate J53 harboring pA-1 containing beta-lactamase OXA-48 located within transposon Tn1999 by Etest method
Method in brief: (§1)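 β-Lactam MICs read with Etest strips. Strains are E. coli J53 recipient and J53 transconjugants carrying OXA-48-positive plasmids recovered from clinical enterobacterial isolates.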

[4] = tested on: Klebsiella pneumoniae; experiment: Antimicrobial activity against Klebsiella pneumoniae isolate KpB expressing OXA-48 and CTX-M-15 by Etest method
[5] = tested on: Escherichia coli; experiment: Antimicrobial activity against Escherichia coli isolate J53 harboring pBb containing beta-lactamase OXA-48 located within transposon Tn1999.2 by Etest method; method in brief: as §1
[6] = tested on: Klebsiella pneumoniae; experiment: Antimicrobial activity against Klebsiella pneumoniae isolate Kp3A expressing beta-lactamase OXA-48 by Etest method
Method in brief: (§2)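 MICs of β-lactams read from Etest strips. The test organisms are carbapenem-resistant, OXA-48-positive clinical Enterobacteriaceae isolates recovered from Turkey, Lebanon, Egypt, France and Belgium.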

[7] = tested on: Escherichia coli; experiment: Antimicrobial activity against Escherichia coli isolate J53 harboring p3A containing beta-lactamase OXA-48 located within transposon Tn1999 by Etest method; method in brief: as §1
[8] = tested on: Klebsiella pneumoniae; experiment: Antimicrobial activity against Klebsiella pneumoniae isolate Kp4A expressing beta-lactamase OXA-48 and CTX-M-15 by Etest method
[9] = tested on: Klebsiella pneumoniae; experiment: Antimicrobial activity against Klebsiella pneumoniae isolate Kp5A expressing beta-lactamase OXA-48 and SHV-5 by Etest method
[10] = tested on: Klebsiella pneumoniae; experiment: Antimicrobial activity against Klebsiella pneumoniae isolate Kp6A expressing beta-lactamase OXA-48 and TEM-150 by Etest method
[11] = tested on: Escherichia coli; experiment: Antimicrobial activity against Escherichia coli isolate J53 harboring p4A containing beta-lactamase OXA-48 located within transposon Tn1999 by Etest method; method in brief: as §1
[12] = tested on: Escherichia coli; experiment: Antimicrobial activity against Escherichia coli isolate J53 harboring p5A containing beta-lactamase OXA-48 located within transposon Tn1999 by Etest method; method in brief: as §1
[13] = tested on: Escherichia coli; experiment: Antimicrobial activity against Escherichia coli isolate J53 harboring p6A containing beta-lactamase OXA-48 located within transposon Tn1999 by Etest method; method in brief: as §1
[14] = tested on: Klebsiella pneumoniae; experiment: Antimicrobial activity against Klebsiella pneumoniae isolate Kp7A expressing beta-lactamase OXA-48 by Etest method; method in brief: as §2
[15] = tested on: Escherichia coli; experiment: Antimicrobial activity against Escherichia coli isolate J53 harboring p7A containing beta-lactamase OXA-48 located within transposon Tn1999 by Etest method; method in brief: as §1
[16] = tested on: Klebsiella pneumoniae; experiment: Antimicrobial activity against Klebsiella pneumoniae isolate KpI-1 expressing beta-lactamase OXA-48 and CTX-M-15 by Etest method
[17] = tested on: Klebsiella pneumoniae; experiment: Antimicrobial activity against Klebsiella pneumoniae isolate KpI-2 expressing beta-lactamase OXA-48 and CTX-M-15 by Etest method
[18] = tested on: Escherichia coli; experiment: Antimicrobial activity against Escherichia coli isolate J53 harboring pI-1 containing beta-lactamase OXA-48 located within transposon Tn1999.2 by Etest method; method in brief: as §1
[19] = tested on: Escherichia coli; experiment: Antimicrobial activity against Escherichia coli isolate J53 harboring pI-2 containing beta-lactamase OXA-48 located within transposon Tn1999.2 by Etest method; method in brief: as §1
[20] = tested on: Klebsiella pneumoniae; experiment: Antimicrobial activity against Klebsiella pneumoniae isolate KpBIC expressing beta-lactamase OXA-48 by Etest method; method in brief: as §2
[21] = tested on: Escherichia coli; experiment: Antimicrobial activity against Escherichia coli isolate TOP10 harboring pBIC containing beta-lactamase OXA-48 located within transposon Tn1999.2 by Etest method
Method in brief: (§3)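 β-Lactam MICs read with Etest strips. Strains are E. coli TOP10 host and TOP10 transformants made with plasmid DNA extract when conjugation failed. Transformants were selected on LB agar with ticarcillin 50 μg/ml.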

[22] = tested on: Klebsiella pneumoniae; experiment: Antimicrobial activity against Klebsiella pneumoniae isolate KpE expressing beta-lactamase OXA-48 and CTX-M-15 by Etest method
[23] = tested on: Escherichia coli; experiment: Antimicrobial activity against Escherichia coli isolate J53 harboring pE containing beta-lactamase OXA-48 located within transposon Tn1999.2 by Etest method; method in brief: as §1
[24] = tested on: Klebsiella pneumoniae; experiment: Antimicrobial activity against Klebsiella pneumoniae isolate KpBEL expressing beta-lactamase OXA-48 by Etest method; method in brief: as §2
[25] = tested on: Escherichia coli; experiment: Antimicrobial activity against Escherichia coli isolate J53 harboring pBEL containing beta-lactamase OXA-48 located within transposon Tn1999.2 by Etest method; method in brief: as §1
[26] = tested on: Escherichia coli; experiment: Antimicrobial activity against Escherichia coli isolate J53 harboring pL containing beta-lactamase OXA-48 located within transposon Tn1999.2 by Etest method; method in brief: as §1
[27] = tested on: Providencia rettgeri; experiment: Antimicrobial activity against Providencia rettgeri isolate expressing beta-lactamase OXA-48 and TEM-101 by Etest method
[28] = tested on: Escherichia coli; experiment: Antimicrobial activity against Escherichia coli isolate TOP10 harboring pPR containing beta-lactamase and TEM-101 by Etest method; method in brief: as §3
[29] = tested on: Enterobacter cloacae; experiment: Antimicrobial activity against Enterobacter cloacae isolate 1 expressing beta-lactamase OXA-48 and SHV-5 by Etest method
[30] = tested on: Escherichia coli; experiment: Antimicrobial activity against Escherichia coli isolate J53 harboring pEnc1 containing beta-lactamase OXA-48 located within transposon Tn1999 by Etest method; method in brief: as §1
[31] = tested on: Enterobacter cloacae; experiment: Antimicrobial activity against Enterobacter cloacae isolate 2 expressing beta-lactamase OXA-48 and SHV-5 by Etest method
[32] = tested on: Escherichia coli; experiment: Antimicrobial activity against Escherichia coli isolate J53 harboring pEnc2 containing beta-lactamase OXA-48 located within transposon Tn1999 by Etest method; method in brief: as §1
[33] = tested on: Citrobacter freundii; experiment: Antimicrobial activity against Citrobacter freundii isolate expressing beta-lactamase OXA-48 by Etest method
[34] = tested on: Escherichia coli; experiment: Antimicrobial activity against Escherichia coli isolate J53 harboring pCF containing beta-lactamase OXA-48 located within transposon Tn1999 by Etest method; method in brief: as §1
[35] = tested on: Escherichia coli; experiment: Antimicrobial activity against Escherichia coli isolate A expressing beta-lactamase OXA-48 and TEM-150 by Etest method
[36] = tested on: Escherichia coli; experiment: Antimicrobial activity against Escherichia coli isolate J53 harboring pEcA containing beta-lactamase OXA-48 located within transposon Tn1999.2 by Etest method; method in brief: as §1
[37] = tested on: Escherichia coli; experiment: Antimicrobial activity against Escherichia coli isolate J53 by Etest method; method in brief: as §1
[38] = tested on: Escherichia coli; experiment: Antimicrobial activity against Escherichia coli isolate TOP10 by Etest method; method in brief: as §3

How did the MIC [1] turn out when `C[C@@H](O)[C@H]1C(=O)N2C(C(=O)O)=C(S[C@@H]3CN[C@H](C(=O)Nc4cccc(C(=O)O)c4)C3)[C@H](C)[C@H]12` was run?
The MIC was greater than 16 µg/mL.

And the MIC [2]?
Its MIC is 64 µg/mL (≈ 135 µM).

And the MIC [3]?
The MIC was 0.19 µg/mL (≈ 0.4 µM).

What about the MIC [4] of the same molecule?
The MIC was greater than 32 µg/mL.

What about the MIC [5] of the same molecule?
Its MIC is 0.25 µg/mL (≈ 0.526 µM).

And the MIC [6]?
The MIC was greater than 32 µg/mL.

And the MIC [7]?
Its MIC is 0.25 µg/mL (≈ 0.526 µM).

What about the MIC [8] of the same molecule?
The MIC was greater than 32 µg/mL.

What about the MIC [9] of the same molecule?
Its MIC is greater than 32 µg/mL.

And the MIC [10]?
Its MIC is greater than 32 µg/mL.

What about the MIC [11] of the same molecule?
The MIC was 0.12 µg/mL (≈ 0.252 µM).

And the MIC [12]?
Its MIC is 0.12 µg/mL (≈ 0.252 µM).

And the MIC [13]?
The MIC was 0.12 µg/mL (≈ 0.252 µM).

And the MIC [14]?
Its MIC is greater than 32 µg/mL.

What about the MIC [15] of the same molecule?
Its MIC is 0.19 µg/mL (≈ 0.4 µM).

What about the MIC [16] of the same molecule?
The MIC was 24 µg/mL (≈ 50.5 µM).

What about the MIC [17] of the same molecule?
Its MIC is 24 µg/mL (≈ 50.5 µM).

And the MIC [18]?
Its MIC is 0.25 µg/mL (≈ 0.526 µM).

And the MIC [19]?
The MIC was 0.25 µg/mL (≈ 0.526 µM).

And the MIC [20]?
The MIC was 2 µg/mL (≈ 4.21 µM).

And the MIC [21]?
Its MIC is 0.5 µg/mL (≈ 1.05 µM).

What about the MIC [22] of the same molecule?
Its MIC is 3 µg/mL (≈ 6.31 µM).

And the MIC [23]?
The MIC was 3 µg/mL (≈ 6.31 µM).

What about the MIC [24] of the same molecule?
Its MIC is 4 µg/mL (≈ 8.41 µM).

What about the MIC [25] of the same molecule?
Its MIC is 2 µg/mL (≈ 4.21 µM).

What about the MIC [26] of the same molecule?
Its MIC is 4 µg/mL (≈ 8.41 µM).

And the MIC [27]?
Its MIC is greater than 32 µg/mL.

What about the MIC [28] of the same molecule?
Its MIC is 0.75 µg/mL (≈ 1.58 µM).

What about the MIC [29] of the same molecule?
Its MIC is 0.5 µg/mL (≈ 1.05 µM).

What about the MIC [30] of the same molecule?
The MIC was 0.125 µg/mL (≈ 0.263 µM).

What about the MIC [31] of the same molecule?
The MIC was 0.75 µg/mL (≈ 1.58 µM).

What about the MIC [32] of the same molecule?
The MIC was 0.19 µg/mL (≈ 0.4 µM).

And the MIC [33]?
The MIC was greater than 32 µg/mL.

And the MIC [34]?
The MIC was 0.25 µg/mL (≈ 0.526 µM).

What about the MIC [35] of the same molecule?
Its MIC is greater than 32 µg/mL.

What about the MIC [36] of the same molecule?
Its MIC is 0.25 µg/mL (≈ 0.526 µM).

What about the MIC [37] of the same molecule?
The MIC was 0.06 µg/mL (≈ 0.126 µM).

And the MIC [38]?
The MIC was 0.06 µg/mL (≈ 0.126 µM).

How did the MIC [1] turn out when `C[C@H]1[C@H](NC(=O)/C(=N\OC(C)(C)C(=O)O)c2csc(N)n2)C(=O)N1S(=O)(=O)O` [AZTREONAM] was run?
The MIC was 0.06 µg/mL (≈ 0.138 µM).

And the MIC [5]?
Its MIC is less than 0.12 µg/mL.

And the MIC [6]?
The MIC was 0.06 µg/mL (≈ 0.138 µM).

What about the MIC [7] of the same molecule?
The MIC was 0.06 µg/mL (≈ 0.138 µM).

And the MIC [11]?
The MIC was 0.06 µg/mL (≈ 0.138 µM).

What about the MIC [12] of the same molecule?
The MIC was 0.06 µg/mL (≈ 0.138 µM).

What about the MIC [13] of the same molecule?
The MIC was 0.06 µg/mL (≈ 0.138 µM).

What about the MIC [14] of the same molecule?
Its MIC is 0.06 µg/mL (≈ 0.138 µM).

And the MIC [15]?
The MIC was 0.06 µg/mL (≈ 0.138 µM).

What about the MIC [18] of the same molecule?
The MIC was 0.06 µg/mL (≈ 0.138 µM).

And the MIC [19]?
The MIC was 0.06 µg/mL (≈ 0.138 µM).

And the MIC [20]?
Its MIC is 0.06 µg/mL (≈ 0.138 µM).

And the MIC [23]?
Its MIC is 0.06 µg/mL (≈ 0.138 µM).

What about the MIC [24] of the same molecule?
The MIC was 0.06 µg/mL (≈ 0.138 µM).

And the MIC [25]?
Its MIC is 0.06 µg/mL (≈ 0.138 µM).

What about the MIC [26] of the same molecule?
The MIC was 0.06 µg/mL (≈ 0.138 µM).

What about the MIC [28] of the same molecule?
Its MIC is 0.06 µg/mL (≈ 0.138 µM).

And the MIC [30]?
The MIC was 0.06 µg/mL (≈ 0.138 µM).

What about the MIC [32] of the same molecule?
The MIC was 0.06 µg/mL (≈ 0.138 µM).

What about the MIC [34] of the same molecule?
Its MIC is 0.06 µg/mL (≈ 0.138 µM).

And the MIC [36]?
The MIC was 0.06 µg/mL (≈ 0.138 µM).
